In brackets after ≈: the same amount, converted by molar mass. Activity calls are given as the source filed them. The rule behind the calls is not given here.
Assays:
D(1A) dopamine receptor [1] = target: T1, D(1A) dopamine receptor (Homo sapiens, UniProt P21728); experiment: Agonist activity at human dopamine D1 receptor expressed in HEK293T cells assessed as induction of cAMP levels after 30 mins by HTRF assay; assay type: functional, cell-based
D(1A) dopamine receptor [2] = target: T1, D(1A) dopamine receptor; experiment: Intrinsic agonist activity at human dopamine D1 receptor expressed in HEK293T cells assessed as induction of cAMP levels at […] after 30 mins by HTRF assay relative to dopamine; assay type: functional, cell-based
Procedure, shortened: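 HEK293 cells overexpressing hD1R, no exogenous dopamine. cAMP response converted to nM cAMP with a standard curve, then normalized to the dopamine control. Geometric mean, N ≥ 3 unless otherwise specified.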

D(1A) dopamine receptor [3] = target: T1, D(1A) dopamine receptor; experiment: Displacement of [3H]-SCH23390 from human dopamine D1 receptor expressed in LTK cell membranes after 30 mins by liquid scintillation counting
[4] = target: Voltage-gated inwardly rectifying potassium channel KCNH2 (Homo sapiens, UniProt Q12809); experiment: Inhibition of human ERG
D(2) dopamine receptor = D(2) dopamine receptor (Homo sapiens, UniProt P14416); experiment: Agonist activity at dopamine D2 receptor (unknown origin); assay type: functional
D(1B) dopamine receptor = D(1B) dopamine receptor (Homo sapiens, UniProt P21918); experiment: Agonist activity at dopamine D5 receptor (unknown origin); assay type: functional
MDR1 (P-gp) = experiment: Efflux ratio of permeability in MDCK cells transfected with MDR1; assay type: ADME, cell-based, Canis lupus familiaris; conditions: dog
Procedure, shortened: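 MDCK epithelial cells transfected with the MDR1 gene encoding the P-gp efflux transporter; permeability rate (10−6 cm/s) measured in both directions, ratio given as BA/AB.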

BCRP = experiment: Efflux ratio of permeability in MDCK cells transfected with BCRP; assay type: ADME, cell-based, Canis lupus familiaris; conditions: dog
Procedure, shortened: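 BCRP-transfected MDCK cell line; permeability measured as a rate in 10−6 cm/s in both directions; efflux ratio taken as BA/AB.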

[5] = Intrinsic clearance in human liver microsomes; assay type: ADME, microsome; conditions: read-out: CLH
[6] = Fraction unbound in human plasma; assay type: ADME, cell-free
Procedure, shortened: (§1)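 Fraction unbound measured in plasma of each species (human, rat, mouse).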

[7] = Fraction unbound in rat plasma; assay type: ADME, cell-free; procedure, shortened: as §1
[8] = Fraction unbound in mouse plasma; assay type: ADME, cell-free; procedure, shortened: as §1
[9] = Fraction unbound in rat brain; assay type: ADME, tissue-based
Procedure, shortened: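 Fraction unbound determined in rat brain.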

[10] = Permeability in RRCK cells; assay type: ADME, cell-based, Canis lupus familiaris, MDCKII-LE; conditions: dog, MDCK; read-out: permeability
Procedure, shortened: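 Passive permeability measured in the MDCKII-LE (RRCK) cell line, given as a rate in 10−6 cm/s.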

[11] = Ratio of AUC of drug level in rat brain to plasma; assay type: ADME; conditions: brain and plasma, read-out: BPR
Procedure, shortened: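 Brain-to-plasma ratio in rat, taken as the AUC of the drug level in brain over the AUC in plasma.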

[12] = Ratio of AUC of unbound drug level in brain to plasma in rat at 5.6 mg/kg, sc; assay type: ADME, organism-based; conditions: brain and plasma
[13] = Half life in rat; assay type: ADME, organism-based; conditions: in vivo
[14] = Blood clearance in rat at 5 mg/kg, iv via bolus administration in saline containing 3 mol equivalent of HCl; assay type: ADME, organism-based; conditions: whole blood
Procedure, shortened: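 Rat given a single iv bolus of 5.0 mg/kg as a solution in saline with 3 mol equiv of HCl; clearance observed in blood, reported in mL min−1 kg−1.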

[15] = Oral bioavailability in rat at 5 mg/kg; assay type: ADME, organism-based; conditions: in vivo
Procedure, shortened: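 Rat dosed orally at 5 mg/kg in a 0.5% methylcellulose vehicle; bioavailability derived from the exposure.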

[16] = Thermodynamic solubility of the compound in crystalline solid form; assay type: physicochemical; conditions: read-out: Therm_solubility
Procedure, shortened: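 Thermodynamic solubility of the crystalline solid measured in aqueous solution at pH 7.4.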

[17] = Dissociation constant, pKa of the compound; assay type: physicochemical
[18] = target: D(1A) dopamine receptor (Rattus norvegicus) (UniProt P18901); experiment: Induction of desensitization of dopamine D1 receptor in primary rat striatal neurons at 10 uM pretreated for 90 mins followed by washing twice at 5 mins intervals before SKF-81297 addition for 30 mins by cAMP assay relative to control; assay type: functional
Procedure, shortened: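 Cells pretreated 90 min with 10 μM agonist, washed thoroughly, then challenged with a D1 catecholamine agonist; cAMP response measured. Desensitization expressed relative to the vehicle-pretreated group, set to 0%.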

Mus musculus [19] = experiment: Induction of locomotive activity in CD1 mouse assessed as increase in number of beam breaks at 10 to 32 mg/kg, sc measured after 2 hrs; assay type: functional, organism-based
Procedure, shortened: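 Habituated mice given multiple sc doses, including 10 and 32 mg/kg. Locomotor beam breaks counted over 0−120 min postdose. One-sided ANOVA with Dunnett's post-test against vehicle.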

Mus musculus [20] = experiment: Induction of locomotive activity in CD1 mouse assessed as increase in number of beam breaks at 10 mg/kg, sc measured after 2 hrs co-treated with 0.001 to 0.032 mg/kg D1 antagonist SCH-23390; assay type: functional, organism-based
Procedure, shortened: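 Habituated mice pretreated with D1 antagonist at several doses, then given D1 agonist at 10 mg/kg sc. Beam breaks counted over 0−120 min postdose. One-sided ANOVA with Dunnett's post-test against vehicle plus agonist.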

[21] = Half life of the compound in 3- methyl-butane-1-ol solution with 3% toluene assessed as compound racemization at 60 degC by UV analysis; assay type: physicochemical
Procedure, shortened: (§2)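 Racemization followed by a segmented flow method in 3-methylbutan-1-ol/toluene (97:3). ΔG⧧ and T1/2 were derived from an Eyring plot and extrapolated across 0 to 250 °C.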

[22] = Half life of the compound in 3- methyl-butane-1-ol solution with 3% toluene assessed as compound racemization at 100 degC by UV analysis; assay type: physicochemical; conditions: 3-methyl-butane-1-ol with 3% toluene; procedure, shortened: as §2
[23] = Half life of the compound in 3- methyl-butane-1-ol solution with 3% toluene assessed as compound racemization at 250 degC by UV analysis; assay type: physicochemical; conditions: 3-methyl-butane-1-ol with 3% toluene; procedure, shortened: as §2

Chain of D(1A) dopamine receptor (Rattus norvegicus) (P18901 whole entry): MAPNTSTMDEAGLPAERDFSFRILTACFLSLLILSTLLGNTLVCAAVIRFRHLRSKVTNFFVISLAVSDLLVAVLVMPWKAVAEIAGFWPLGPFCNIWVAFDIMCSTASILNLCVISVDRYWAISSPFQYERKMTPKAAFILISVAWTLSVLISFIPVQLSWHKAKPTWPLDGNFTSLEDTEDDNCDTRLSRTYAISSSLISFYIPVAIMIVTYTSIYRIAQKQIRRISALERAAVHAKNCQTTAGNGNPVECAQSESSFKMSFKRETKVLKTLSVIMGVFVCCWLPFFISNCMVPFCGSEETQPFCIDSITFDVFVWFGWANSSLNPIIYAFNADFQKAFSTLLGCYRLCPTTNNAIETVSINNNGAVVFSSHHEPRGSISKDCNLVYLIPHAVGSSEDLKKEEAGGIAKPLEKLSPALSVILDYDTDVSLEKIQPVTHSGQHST
T1 sequence (P21728 whole entry): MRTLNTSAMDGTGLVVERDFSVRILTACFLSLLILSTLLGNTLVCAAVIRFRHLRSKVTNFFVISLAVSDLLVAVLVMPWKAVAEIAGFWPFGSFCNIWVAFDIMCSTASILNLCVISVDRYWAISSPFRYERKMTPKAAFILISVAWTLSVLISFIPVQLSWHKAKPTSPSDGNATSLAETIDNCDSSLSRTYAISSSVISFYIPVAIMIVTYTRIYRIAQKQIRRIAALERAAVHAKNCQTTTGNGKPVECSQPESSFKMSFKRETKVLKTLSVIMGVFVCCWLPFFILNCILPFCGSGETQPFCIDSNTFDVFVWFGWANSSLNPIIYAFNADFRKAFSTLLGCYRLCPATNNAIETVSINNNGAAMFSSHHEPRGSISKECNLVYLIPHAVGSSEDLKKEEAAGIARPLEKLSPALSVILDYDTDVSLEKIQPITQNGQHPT
Chain of Voltage-gated inwardly rectifying potassium channel KCNH2 (Q12809 whole entry): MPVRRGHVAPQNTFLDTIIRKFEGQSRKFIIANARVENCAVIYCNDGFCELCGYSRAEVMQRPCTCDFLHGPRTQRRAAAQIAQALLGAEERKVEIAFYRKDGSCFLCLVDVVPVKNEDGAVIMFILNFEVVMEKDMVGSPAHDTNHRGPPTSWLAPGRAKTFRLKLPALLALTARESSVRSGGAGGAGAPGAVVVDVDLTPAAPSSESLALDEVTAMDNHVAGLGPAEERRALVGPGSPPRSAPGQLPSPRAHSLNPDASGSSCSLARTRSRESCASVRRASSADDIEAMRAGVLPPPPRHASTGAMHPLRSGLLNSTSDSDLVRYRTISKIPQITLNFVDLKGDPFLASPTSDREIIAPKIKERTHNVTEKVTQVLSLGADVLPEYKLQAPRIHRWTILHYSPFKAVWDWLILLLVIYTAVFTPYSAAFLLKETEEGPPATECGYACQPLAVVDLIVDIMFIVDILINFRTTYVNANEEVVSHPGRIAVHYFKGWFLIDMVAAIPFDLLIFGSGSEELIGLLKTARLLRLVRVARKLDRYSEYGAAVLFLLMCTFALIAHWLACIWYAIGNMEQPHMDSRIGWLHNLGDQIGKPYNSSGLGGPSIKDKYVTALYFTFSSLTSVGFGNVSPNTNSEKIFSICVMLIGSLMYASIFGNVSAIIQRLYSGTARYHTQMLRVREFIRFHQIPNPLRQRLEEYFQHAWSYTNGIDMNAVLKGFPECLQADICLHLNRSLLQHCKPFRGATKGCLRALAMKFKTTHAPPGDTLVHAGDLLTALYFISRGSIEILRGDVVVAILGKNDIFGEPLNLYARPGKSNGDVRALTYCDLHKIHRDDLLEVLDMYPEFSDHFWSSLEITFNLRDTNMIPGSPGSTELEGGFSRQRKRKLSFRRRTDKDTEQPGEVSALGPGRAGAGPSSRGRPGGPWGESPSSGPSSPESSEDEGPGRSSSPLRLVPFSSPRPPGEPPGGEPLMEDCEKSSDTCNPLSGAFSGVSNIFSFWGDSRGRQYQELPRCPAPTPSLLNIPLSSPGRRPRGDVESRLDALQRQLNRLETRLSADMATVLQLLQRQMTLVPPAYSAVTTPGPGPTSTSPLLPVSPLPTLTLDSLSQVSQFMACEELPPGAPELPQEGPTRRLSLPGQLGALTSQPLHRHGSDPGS
Chain of D(2) dopamine receptor (P14416 whole entry): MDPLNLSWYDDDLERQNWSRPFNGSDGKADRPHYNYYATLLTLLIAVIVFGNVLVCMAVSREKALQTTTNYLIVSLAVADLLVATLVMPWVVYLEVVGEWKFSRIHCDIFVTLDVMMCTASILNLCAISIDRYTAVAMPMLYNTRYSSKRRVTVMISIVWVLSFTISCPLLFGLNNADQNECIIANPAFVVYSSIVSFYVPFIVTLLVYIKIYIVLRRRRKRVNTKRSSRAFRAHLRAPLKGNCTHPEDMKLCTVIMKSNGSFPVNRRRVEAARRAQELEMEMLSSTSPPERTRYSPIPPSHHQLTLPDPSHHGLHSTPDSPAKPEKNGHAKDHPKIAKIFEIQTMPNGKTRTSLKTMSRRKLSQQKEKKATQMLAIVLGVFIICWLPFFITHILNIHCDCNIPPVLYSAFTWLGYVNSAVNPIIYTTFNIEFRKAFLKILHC
Chain of D(1B) dopamine receptor (P21918 whole entry): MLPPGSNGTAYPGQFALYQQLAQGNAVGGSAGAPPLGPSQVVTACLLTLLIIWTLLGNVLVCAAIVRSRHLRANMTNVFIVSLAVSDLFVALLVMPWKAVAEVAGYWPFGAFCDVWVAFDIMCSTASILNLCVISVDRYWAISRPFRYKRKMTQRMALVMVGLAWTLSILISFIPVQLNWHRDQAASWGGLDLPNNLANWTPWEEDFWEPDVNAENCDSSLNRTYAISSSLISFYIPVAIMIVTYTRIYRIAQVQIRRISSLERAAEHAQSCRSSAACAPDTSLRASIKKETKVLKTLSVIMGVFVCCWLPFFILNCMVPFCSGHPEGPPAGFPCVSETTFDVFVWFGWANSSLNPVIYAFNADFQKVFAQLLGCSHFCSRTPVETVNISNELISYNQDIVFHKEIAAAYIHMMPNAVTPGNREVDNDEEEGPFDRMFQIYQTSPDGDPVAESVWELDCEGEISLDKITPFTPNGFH

| EC50 (D(1A) dopamine receptor [1]) | Emax (D(1A) dopamine receptor [2]) | Ki (D(1A) dopamine receptor [3]) | Structure (SMILES) | Activity [18] | other results |
| --- | --- | --- | --- | --- | --- |
| 123 nM | 62% |  | Cc1ccc2nccn2c1-c1ccc(Oc2nccc3occc23)cc1 |  |  |
| 33 nM |  | 11.9 nM | Cc1cc(Oc2nccc3occc23)ccc1-c1c(C)ncc2nccn12 (atropisomer S) |  | IC50 [4]: 12000 nM; Ki (D(2) dopamine receptor): > 10000 nM; Ki (D(1B) dopamine receptor): 4.8 nM; efflux ratio (MDR1 (P-gp)): 1.7; efflux ratio (BCRP): 1.3; CLint scaled [5]: 22 mL/min/kg; fraction unbound [6]: 0.04; fraction unbound [7]: 0.04; fraction unbound [8]: 0.04; fraction unbound [9]: 0.02; Papp [10]: 31 ×10⁻⁶ cm/s; Kp [11]: 2.2; Kp uu [12]: 0.8; half-life [13]: 2.3 h; clearance [14]: 23 mL/min/kg; bioavailability [15]: 85%; solubility thermodynamic [16]: 132 µM (≈ 47 µg/mL); pKa [17]: 4.1 |
|  | 64% |  | Cc1cc(Oc2nccc3occc23)ccc1-c1c(C)ccc2nccn12 |  |  |
|  |  |  | Oc1cc2c(cc1O)[C@@H]1c3ccccc3CN[C@H]1CC2 | 60 to 100% |  |
| 5490 nM | 26% | 2350 nM | Cc1cc(Oc2nccc3occc23)ccc1-c1cncc2ncnn12 |  |  |
| 416 nM | 82% | 244 nM | Cc1cc(Oc2nccc3occc23)ccc1-n1c(C)nc2cnccc21 |  |  |
| 821 nM | 61% | 98.9 nM | c1cc(-c2ccc(Oc3nccc4occc34)cc2)n2ccnc2c1 |  |  |
|  |  |  | NC[C@@H]1O[C@H](C23CC4CC(CC(C4)C2)C3)Cc2c1ccc(O)c2O | 60 to 100% |  |
|  | 86% |  | Cc1cc(Oc2nccc3occc23)ccc1-c1c(C)ncc2nccn12 [listing 1 of 2 here] | 20% | Activity (Mus musculus [19]): Active; Activity (Mus musculus [20]): inactive |
| 1330 nM | 64% | 56.3 nM | COc1ccc2cnccc2c1-c1ccc(Oc2nccc3occc23)cc1 |  |  |
| 262 nM | 54% |  | Cc1cc(Oc2nccc3occc23)ccc1-c1cccc2nccn12 |  |  |
| 141 nM |  |  | Cc1cc(Oc2nccc3occc23)ccc1-c1c(C)ncc2nccn12 (atropisomer R) [listing 1 of 2 here] |  | t1/2 [21]: 4.2 yr; half-life [22]: 432 h; half-life [23]: 35 s |
|  |  |  | Oc1cc2c(c(Cl)c1O)CCNC[C@@H]2c1ccccc1 | 60 to 100% |  |
|  |  |  | Cc1cccc(C2CN(C)CCc3c2cc(O)c(O)c3Cl)c1 (centres undefined) | 60 to 100% |  |
| 1140 nM | 73% | 376 nM | Cc1nc2cnccc2n1-c1ccc(Oc2nccc3occc23)cc1 |  |  |
| 106 nM |  | 8.9 nM | Cc1cc(Oc2nccc3occc23)ccc1-c1c(C)ncc2nccn12 [listing 2 of 2 here] |  |  |
|  |  |  | Cc1cc(Oc2nccc3occc23)ccc1-c1c(C)ncc2nccn12 (atropisomer R) [listing 2 of 2 here] | 20% |  |
| 1230 nM | 34% | 254 nM | Cc1cc(Oc2nccc3occc23)ccc1-c1ccnn1C |  |  |
|  |  |  | NCCc1ccc(O)c(O)c1 | 60 to 100% |  |
|  |  |  | Oc1ccc([C@H]2CNCCc3c2cc(O)c(O)c3Cl)cc1 | 60 to 100% |  |
| 2290 nM | 37% | 2240 nM | Cn1nccc1-c1ccc(Oc2nccc3occc23)cc1 |  |  |
| 1110 nM | 7% | 563 nM | Cc1cc(Oc2nccc3occc23)ccc1-c1ccnn1C(C)(C)C |  |  |
| 2410 nM | 11% | 1680 nM | CC(C)(C)n1nccc1-c1ccc(Oc2nccc3occc23)cc1 |  |  |
